# Reference: PubChem BioAssay AID685 (PCMD, 2007)
# Hit rate of the full screen: of about 30,000 compounds, about 80 (0.3%) were called active.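 The calls were made as follows: active = mutant and wild-type yeast strains alike exhibit over 30% growth inhibition; inconclusive = a strain exceeds 50% while the second remains under 30%; inactive = the rest.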 What follows is part of a selection rich in actives, with near analogues and random picks from the rest.
# Assay: yeast growth toxicity, wild-type and mutant, primary screen, cytotoxicity control for eIF2B function restoration project, wild-type and eIF2Bepsilon R284H mutant, A595 (AID 685);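 also: 0% = untreated cell controls and 100% = YPD media blanks without cells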
# Settings: A595 turbidity, 16 h, stronger effect = higher value, screened at 25 µM (by protocol)
# How it was run: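 system = S. cerevisiae wild-type or eIF2Bepsilon-R284H mutant strain | buffer or medium = YPD medium | dosing = one dose, 25 µM compound, 0.2% DMSO | schedule = 16 h at 30 °C | measured by = A595 turbidity | evaluation = growth inhibition (%) versus cell controls and blanks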
# [1] = S. cerevisiae eIF2Bepsilon-R284H mutant growth
SMILES,growth inhibition [1],growth inhibition (S. cerevisiae wild-type growth)
Cc1cc(C)n(-c2ccc(Cl)c(C(=O)O)n2)n1,-10%,22.7% (inactive)
COc1ccc(CN2CCCCC2C)cc1OC (stereo unspecified),12.5%,8.46% (inactive)
COC(=O)COc1ccc(S(=O)(=O)N2CCOCC2)cc1,0%,-24.2% (inactive)
OC(C#CCN1CCOCC1)(c1ccccc1)C1CCCCC1 (stereo unspecified),7.89%,34.3% (inactive)
COC(=O)c1ccccc1NC(=O)CN(Cc1ccc(Cl)cc1)S(C)(=O)=O,6.98%,4.14% (inactive)
Cc1cc(NC(=O)CN2CCCC(C)C2)n(-c2nc3ccccc3s2)n1 (stereo unspecified),-42.9%,-15.7% (inactive)
CCNC(=O)c1sccc1-n1cccc1,12.9%,8.21% (inactive)
COc1ccc(C2CC(=O)n3c(nc4ccccc43)S2)cc1OC (stereo unspecified),-2.13%,32% (inactive)
CCOCCOCCC(C(=O)O)P(=O)(c1ccccc1)c1ccccc1 (stereo unspecified),16.7%,13.8% (inactive)
O=S(=O)(NCCOc1cccc2cccnc12)c1ccc(F)cc1,0%,-11.7% (inactive)
CC(OC(=O)CN1C(=O)C2CCCCC2C1=O)C(=O)Nc1ncc(Cl)cc1Cl (stereo unspecified),15.2%,19.3% (inactive)
COC(=O)c1cc(NC(=O)CC2C(=O)NCCN2C(=O)c2ccc(F)cc2)cc(C(=O)OC)c1 (stereo unspecified),14.3%,3.33% (inactive)
COc1cccc2cc(C(=O)N3CCN(C(=O)c4ccccc4)CC3)c(=O)oc12,9.38%,8.28% (inactive)
CCn1nc(C)c(NC(=O)/C=C/c2ccc(OC)c(COc3ccc(Br)cc3)c2)c1C,50%,54.5% (active)
COc1ccc(NC(=O)CC2COc3ccccc3O2)c(OC)c1 (stereo unspecified),19.1%,20% (inactive)
COc1ccc(-c2cc(C(F)(F)F)nc(NCc3cccnc3)n2)cc1,25.5%,15.3% (inactive)
CCOc1ccc(-c2nc(C)sc2CC(=O)O)cc1,14.9%,16.7% (inactive)
O=C(Nc1ccccc1-c1nnn(CC(=O)N2CCCc3ccccc32)n1)c1cccc(Cl)c1,4.35%,-12.9% (inactive)
O=C(c1ccc(CN2CCOCC2)cc1)N1CCN(c2ccccc2F)CC1,8.33%,11.9% (inactive)
CCOc1ccc(NC(=O)C2CCCN(C(=O)Nc3ccccc3)C2)cc1 (stereo unspecified),8.33%,16.3% (inactive)
Cc1[nH][nH]c(=O)c1C(c1ccc(-c2ccc(Cl)cc2)o1)c1c(C)[nH][nH]c1=O,63%,75.8% (active)
Nc1nc(SCc2ccccc2Cl)n[nH]1,16.2%,-0.77% (inactive)
Cc1ccc(-c2noc(CSc3nnc(-c4ccncc4)n3-c3ccc(F)cc3)n2)cc1,11.6%,17.6% (inactive)
